Among the data in ChEMBL document CHEMBL1124531, “Intercalating agents with covalent bond forming capability. A novel type of potential anticancer agents. 2. Derivatives of chrysophanol and emodin” (1989) are ID50, Ratio and IC50 values, retold here.

The subject of assay [1] is Nucleic Acid. Briefly: Inhibitory activity against [3H]TdR incorporation into DNA in HL-60 cells during the initial 30-min period. In kind it is functional, cell-based. As to conditions: Homo sapiens. In a few lines:
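HL-60 cells (2.5 × 10^6/mL) preincubated 15 min with compound at four to six concentrations in 0.2% DMSO, then pulsed with [3H-methyl]TdR (1 μCi, 0.15 nmol/mL) for 30 min; radioactivity in isolated DNA fraction counted; compound-free DMSO control as reference.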

In assay [2] the test system is Nucleic Acid. Briefly: Ratio for human acute promyelocytic leukemia cells(HL-60) cell growth inhibition and [3H]TdR incorporation into DNA in HL-60 cells. In kind it is functional, cell-based.
The subject of the next assay is L1210. Put plainly: Inhibitory activity against murine L1210 leukemic cell growth. In kind it is functional. The following applies: Mus musculus, read-out: ID50 (the source's name).
In a further assay the test system is HL-60. Put plainly: Inhibitory activity against human acute promyelocytic leukemia cells(HL-60) cell growth on 72 hr of exposure of the compound. In kind it is functional. As to conditions: HL-60, 72 h, read-out: ID50 (the source's name).

As to `CCNCc1cc(O)c2c(c1)C(=O)c1cc(OC)cc(O)c1C2=O`, the ID50 in the assay with Nucleic Acid [1] is 13 µM. For the same compound, the Ratio with Nucleic Acid [2] was 6.2. In addition, the IC50 with L1210 amounted to 0.72 µM; with HL-60, 2.1 µM.

The compound `COc1cc(O)c2c(c1)C(=O)c1cc(C(Br)Br)cc(O)c1C2=O` registered an ID50 with Nucleic Acid [1] of 110 µM. Further, the Ratio in the assay on Nucleic Acid [2] is 579. The IC50 was found to be 0.001 µM in the assay on L1210 and 0.19 µM with HL-60.

In turn, `COc1cc(OC)c2c(c1)C(=O)c1cc(C(Br)Br)cc(OC)c1C2=O` had an ID50 in the assay with Nucleic Acid [1] of 58 µM. For the same compound, the Ratio in the assay with Nucleic Acid [2] stood at 9.7. Moreover, the IC50 with L1210 worked out at 41 µM; in the assay on HL-60, 6 µM.

Regarding `CCN(CC)Cc1cc(OC)c2c(c1)C(=O)c1cc(OC)cc(OC)c1C2=O`, in the assay with Nucleic Acid [1], the ID50 came to 4.2 µM. Besides, in the assay on Nucleic Acid [2], the Ratio was found to be 0.53. The IC50 in the assay with L1210 is 6.9 µM; in the assay with HL-60, 7.9 µM.

On to `CCN(CC)Cc1cc(O)c2c(c1)C(=O)c1cccc(O)c1C2=O`, for which the ID50 with Nucleic Acid [1] stood at 14 µM. In addition, the Ratio with Nucleic Acid [2] is 7.8. The results for the IC50 in the assay on L1210 and in the assay with HL-60 were 2.8 µM and 1.8 µM, respectively.

`COc1cccc2c1C(=O)c1c(OC)cc(CN(CCCl)CCCl)cc1C2=O` displayed an ID50 in the assay on Nucleic Acid [1] of 14 µM. In addition, in the assay with Nucleic Acid [2], the Ratio was 7.8. The IC50 turned out to be 13 µM in the assay on L1210 and 1.8 µM with HL-60.

Take `CCN(CC)Cc1cc(OC)c2c(c1)C(=O)c1cccc(OC)c1C2=O`: in the assay with Nucleic Acid [1], the ID50 is 19 µM. Moreover, the Ratio in the assay with Nucleic Acid [2] amounted to 6.3. Further, the IC50 stood at 130 µM in the assay with L1210 and 30 µM with HL-60.

As for `CCN(CC)Cc1cc(O)c2c(c1)C(=O)c1cc(OC)cc(O)c1C2=O`, in the assay with Nucleic Acid [1], the ID50 amounted to 35 µM. Also, the Ratio in the assay with Nucleic Acid [2] was found to be 10.3. For the same compound, the IC50 with L1210 amounted to 1.2 µM; in the assay on HL-60, 3.4 µM.

`CNC(=O)OCCN(CCOC(=O)NC)Cc1cc(OC)c2c(c1)C(=O)c1cccc(OC)c1C2=O`: the ID50 in the assay on Nucleic Acid [1] was found to be 9.4 µM. In addition, in the assay with Nucleic Acid [2], the Ratio came to 0.99. Besides, the values for the IC50 with L1210 and with HL-60 were 72 µM and 9.5 µM, respectively.

Turning to `O=C1c2cccc(O)c2C(=O)c2c(O)cc(CN(CCO)CCO)cc21`, the ID50 with Nucleic Acid [1] is 14 µM. The Ratio in the assay on Nucleic Acid [2] came out at 4.2. Further, the IC50 in the assay on L1210 came to 5.9 µM; with HL-60, 3.3 µM.
